In article PMC10586715 (ACS chemical biology, 2023):
Peptide text beside a SMILES is read from it. * marks the point of attachment. Cbz = O=C(OCc1ccccc1)*

What was measured:
[1] = biological target: T1, sEH (Homo sapiens, UniProt P34913); assay: sEH degradation in HepG2 cells by immunoblot; type: cell-based; conditions: for effect of co-treatment on sEH degradation induced by 1a: co-treatment with 1a, immunoblot
T1 sequence (P34913 1-555): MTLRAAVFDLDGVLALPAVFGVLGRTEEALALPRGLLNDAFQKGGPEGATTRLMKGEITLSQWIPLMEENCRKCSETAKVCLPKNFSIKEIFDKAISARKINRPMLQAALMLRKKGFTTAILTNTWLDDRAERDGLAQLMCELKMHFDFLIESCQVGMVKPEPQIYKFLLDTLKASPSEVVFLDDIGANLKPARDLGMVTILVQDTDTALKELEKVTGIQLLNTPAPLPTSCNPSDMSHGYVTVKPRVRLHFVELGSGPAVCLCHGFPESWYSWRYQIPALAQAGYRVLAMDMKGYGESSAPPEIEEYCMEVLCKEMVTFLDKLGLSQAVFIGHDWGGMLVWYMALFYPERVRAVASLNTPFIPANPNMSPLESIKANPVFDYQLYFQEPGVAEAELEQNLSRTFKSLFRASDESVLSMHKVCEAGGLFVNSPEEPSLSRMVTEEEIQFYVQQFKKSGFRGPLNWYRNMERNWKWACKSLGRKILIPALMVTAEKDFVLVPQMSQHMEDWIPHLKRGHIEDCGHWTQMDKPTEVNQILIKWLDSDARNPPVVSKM

[2] = biological target: T1, sEH; assay: Immunofluorescence colocalization of sEH with compartment markers; type: cell-based; conditions: co-treatment with 1a
Outline: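 Fixed in 4% paraformaldehyde for 20 min, permeabilised with 0.02% Triton X-100, blocked 1 h at room temperature in 5% goat serum with 1% BSA. Mouse anti-sEH plus rabbit anti-LAMP2 at 4 °C overnight; Alexa Fluor 647/488 secondaries (1:500) for 1 h; DAPI 10 min. Imaged at 20x by high-content imaging, automated analysis. Colocalisation area normalised to cell count.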

[3] = biological target: T1, sEH; assay: sEH level in CRBN-knockout HEK293T cells; type: cell-based
Outline: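 CRBN knockout HEK293T cells were maintained in high-glucose (4.5 g/L) DMEM with 10% fetal bovine serum, 100 units/mL penicillin and streptomycin.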

[4] = tested on: EPHX2; assay: sEH transcription by qRT-PCR; type: cell-based, human
[5] = biological target: T1, sEH; assay: Residual sEH hydrolase activity of treated HepG2 cells; type: cell-based; conditions: HepG2, 1 μM, 24 h

Compound	effect of co-treatment on sEH degradation induced by 1a [1]	also measured
CC(C)C[C@H](NC(=O)[C@H](Cc1ccccc1)NC(=O)c1cnccn1)B(O)O [BTZ, bortezomib]	slightly reversed the sEH degradation induced by 1a but higher concentrations failed to block	effect of co-treatment on sEH degradation induced by 1e and 2a ([1]; co-treatment with 1e or 2a): failed to block the degradation
CO/C1=C\C(C)=C\[C@@H](C)[C@@H](O)[C@@H](C)C/C(C)=C/C=C/[C@H](OC)[C@@H]([C@@H](C)[C@@H](O)[C@H](C)[C@@]2(O)C[C@@H](O)[C@H](C)[C@@H](C(C)C)O2)OC1=O [BafA1, bafilomycin A1]	blocked the degradation	effect of co-treatment on 1a-promoted sEH colocalization with LAMP2 [2]: reversed this trend
CC(C)C[C@@H](C=O)NC(=O)[C@H](CC(C)C)NC(=O)[C@H](CC(C)C)NC(=O)OCc1ccccc1 [MG132] (Cbz-Leu-Leu-Leu-aldehyde)	failed to block the degradation induced by PROTAC 1a and instead promoted sEH degradation	effect on sEH level in CRBN-knockout cells [3]: neither 1a nor MG132 affect sEH level; effect on transcription of sEH [4]: did not affect
NS(=O)(=O)OC[C@@H]1C[C@@H](n2ccc3c(N[C@H]4CCc5ccccc54)ncnc32)C[C@@H]1O [MLN4924]	blocked the sEH degradation	–
N#Cc1ccc(COC[C@H]2O[C@@H](n3c(NCc4ccc(Cl)c(Cl)c4)nc4c(N)ncnc43)[C@H](O)[C@@H]2O)cc1 [VER155008]	failed to rescue the sEH degradation	–
trans-4-[4-(3-trifluoromethoxyphenyl-1-ureido)-cyclohexyloxy]-benzoic acid [Compound 1]	counteract the degradation effect	sEH hydrolase activity after treatment [5]: only slight inhibition
